Assay outcomes deposited in PubChem BioAssay by Sanford-Burnham Center for Chemical Genomics.
Rows were chosen to be rich in hits. Some 2.5% of all compounds tested hit in one or more screens of this group.
SENP8 block-1: inhibitors of human SENP8 protease. Q96LD8. recombinant SENP8, Nedd8 substrate fluorescence. hit rate 0.64% among 360,000. inhibition, % at 20 µM; in the data active = inhibition mostly above about 40%, no sharp cut-off; inactive = mostly below about 27%
Target sequence (Q96LD8 whole entry, looked up): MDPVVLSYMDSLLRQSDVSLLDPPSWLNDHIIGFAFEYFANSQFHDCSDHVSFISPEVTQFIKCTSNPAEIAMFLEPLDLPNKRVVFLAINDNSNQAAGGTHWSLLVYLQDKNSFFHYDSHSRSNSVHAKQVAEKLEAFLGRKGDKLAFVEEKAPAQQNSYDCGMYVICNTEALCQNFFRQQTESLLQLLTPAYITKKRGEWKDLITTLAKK
SENP8 block-2: SENP8 protease inhibition; Q96LD8; AID 2540; purified SENP8, Z-RLRGG-aminoluciferin cleavage, luminescence; inhibition, % at 10 µM; hit rate 1.2% among 330,000; in the data active = inhibition above about 50%
SENP6 inh: inhibitors of human SENP6 protease. Recombinant SENP6 catalytic domain, aminoluciferin luminescence. inhibition, % at 10 µM. hit rate 1.8% among 330,000;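 active = inhibition above about 50% at the single tested dose, limit read from the data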;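 note: plate controls were DMSO wells with enzyme for no effect and DMSO wells lacking enzyme for full effect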
SENP7 block: blocks the human protease SENP7; hit rate 1.5% among 330,000; recombinant SENP7, Z-RLRGG-aminoluciferin luminescence, 40 min; Q9BQF6; inhibition, % at 5 µM;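 active = inhibition above about 50% at the single test dose, limit read from the data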;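 note: plate controls were DMSO with enzyme for no effect and no enzyme buffer wells for full effect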
SENP1 inh: SENP1 (human) catalytic domain inhibition. Q9P0U3. recombinant SENP1 catalytic domain, CyPet-SUMO1-YPet FRET cleavage. inhibition, % at 10 µM. hit rate 0.21% among 360,000. AID 624204;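 active = inhibition at least 30% at 10 µM, raw YFP signal under a set limit, fluorescence ratio 0.5 to 1.5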;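 note: 0% = enzyme with DMSO and 100% = no enzyme wells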
Target sequence (Q9P0U3 419-644 limits assumed): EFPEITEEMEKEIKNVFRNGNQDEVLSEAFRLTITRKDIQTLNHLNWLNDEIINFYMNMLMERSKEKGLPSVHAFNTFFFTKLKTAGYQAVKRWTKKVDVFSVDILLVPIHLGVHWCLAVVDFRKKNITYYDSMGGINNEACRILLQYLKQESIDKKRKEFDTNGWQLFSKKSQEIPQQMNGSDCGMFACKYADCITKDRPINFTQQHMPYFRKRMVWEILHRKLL
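Test system: recombinant human SENP1 catalytic domain, His6-tagged / Medium: pH 8 Tris buffer with EDTA, NaCl, BME, BSA, NP40, catalase / Also added: SUMO1 FRET substrate flanked by Cypet and Ypet, 25 nM / Times: 50 min reaction at room temperature / Signal: FRET, CFP and YFP emission / Control set: no-enzyme low control and enzyme-plus-DMSO high control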
An asterisk follows results filed as active; . = no result shown.

SMILES	SENP8 block-1	SENP8 block-2	SENP6 inh	SENP7 block	SENP1 inh
C/C(=N\OC(=O)c1ccc(F)cc1)c1sc(-c2ccc(Cl)cc2)nc1C	-412.9	-1.4	-19.8	3.2	0.1
CC1(C(=O)NS(=O)(=O)c2cccc(C#N)c2)CCN1C(=O)Cc1ccccc1 (stereo unspecified)	13.0	.	.	.	-0.1
O=C(Nc1ccc([N+](=O)[O-])cc1Cl)c1cc(Cl)ccc1O	11.9	97.6*	98.9*	99.6*	3.0
COc1ccc(-c2nc(-c3cccs3)no2)cc1	27.2	96.5*	98.6*	98.6*	2.2
CN1CCC(=NNC(=O)C(=O)NC2CCCCC2)CC1	7.2	-1.8	-15.9	5.0	-0.8
COc1ccc(/C=N/NC(=O)c2c(Br)cnn2C)c2ccccc12	-112.3	-9.2	-6.6	-8.3	3.1
CCN1C(=O)/C(=C\N2CCCc3ccccc32)SC1=S	24.2	-3.3	10.2	-3.8	-97.7
Cc1c(C(=O)Nc2nccs2)oc2ccc(F)cc12	-74.9	-6.0	-8.2	28.1	-0.6
CC(C)c1ccc(OCc2ccc(C(=O)O)o2)cc1	-20.6	86.7*	95.4*	76.9*	2.1
CCOc1ccc(NC(=O)Nc2ccccc2SC)cc1	2.1	95.3*	98.0*	98.7*	2.4
O=C(Cn1cc(SCc2cccc(Cl)c2)c2ccccc21)N1CCOCC1	12.1	46.7	-15.1	54.8*	1.2
COCCN(C(=O)CSc1nnc(-c2ccccc2F)o1)c1c(N)n(Cc2ccccc2)c(=O)[nH]c1=O	9.2	.	.	.	-0.7
Cc1nc(NC(=O)COc2ccccc2)sc1C(=O)Nc1cccc(Cl)c1	-40.2	2.3	-2.1	46.6	2.2
Cc1nn(C(C)(C)C)c(C)c1/C=N/OC(=O)Nc1ccc(Cl)c(Cl)c1	16.3	42.7	59.2*	44.0	0.6
COc1ccc(Cl)cc1C(=O)Nc1cccnc1Cl	10.2	-4.8	14.6	6.7	0.0
CC1=NN(C(C#N)c2ccccc2O)C(C)(C)C1 (stereo unspecified)	43.2*	-6.8	9.4	2.4	1.5
Nc1ccc(N2CCN(C(=O)c3cccs3)CC2)cc1	49.5*	-7.8	-2.6	-4.1	25.9
O=c1c(O)c(-c2cc(O)c(O)c(O)c2)oc2cc(O)cc(O)c12	38.9*	4.0	13.3	3.4	83.7*
COc1ccc(C(c2c(C)[nH]n(-c3ccccc3)c2=O)c2c(C)[nH]n(-c3ccccc3)c2=O)cc1OC	84.0*	-4.1	7.7	31.1	2.0
Cc1cc2[nH]c(=O)cc(-c3ccccc3)n2n1	-298.6	23.9	21.8	2.5	-4.5
O=C(Nc1ccc(N2CCCC2)cc1)C(Cl)c1ccccc1 (stereo unspecified)	38.5	33.9	65.7*	-0.7	12.1
c1ccc2c(c1)COc1c3ncccc3nn1-2	-241.0	.	.	.	1.0
COc1ccc(-c2ccc3c(N)c(C(=O)c4cccc(OC)c4)sc3n2)cc1	-260.5	-2.5	20.6	13.6	-24.6
COc1ccc(-c2cc(=O)c3cc(C)ccc3[nH]2)cc1	-134.0	19.0	32.3	15.1	-2.5
Cc1nn(-c2ccccc2)c(Cl)c1/C=C1\SC(=S)N(CCCCCC(=O)O)C1=O	53.5*	-23.2	-11.6	5.8	0.4
SMILES	SENP8 block-1	SENP8 block-2	SENP6 inh	SENP7 block	SENP1 inh
O=[N+]([O-])c1cnc2nc(-c3ccncc3)nn2c1O	10.2	92.8*	98.9*	96.5*	3.4
CN1CCS/C1=C\C=C1/SC(=S)N(CC(=O)O)C1=O	22.7	.	.	.	67.8*
O=c1ccnc(SCCc2ccccc2)[nH]1	13.4	-9.6	-20.7	-13.0	2.3
O=C(Nc1cc2ccccc2oc1=O)c1ccccc1	-36.2	93.9*	-8.6	98.1*	1.3
N#Cc1ccc(S(=O)(=O)N2CCC(C(=O)Nc3cccc(C(=O)NC4CC4)c3)CC2)cc1	3.0	-5.1	-10.4	4.8	0.8
Cc1ccccc1/C=C1\Oc2ccccc2C1=O	-26.8	62.9*	78.5*	51.1*	-3.2
Oc1ccc(Nc2ncnc3c2oc2ccccc23)cc1	-20.0	3.4	9.2	2.8	2.5
C=CCC1NS(=O)(=O)OC(CCc2ccccc2)C1O (stereo unspecified)	14.8	5.7	2.6	7.0	0.4
Cc1ccc(C(=O)CCC(=O)OCC(=O)N(CC(C)C)c2c(N)n(Cc3ccccc3)c(=O)[nH]c2=O)cc1	2.9	-17.2	-8.0	-9.0	-7.0
Cc1ccccc1NC1=C(C(=O)c2ccccc2)N(C)S(=O)(=O)c2ccccc21	42.6*	0.7	-10.6	4.6	22.2
Cn1nc(C(=O)NCCCN2CCCCC2)c2c1-c1ccccc1S(=O)(=O)C2	5.9	-5.9	-6.1	11.1	2.8
O=C(CSc1n[nH]c(-c2ccc(Br)cc2)n1)N1CCOCC1	10.3	-14.0	-11.3	3.2	-2.3
CNC(C)C#Cc1ccc2oc3cc(C)c(C)cc3c(=O)c2c1 (stereo unspecified)	-94.1	68.6*	84.1*	42.6	-30.8
c1ccc(-c2csc(Nc3ncccn3)n2)cc1	16.4	13.1	37.2	74.5*	2.3
Cc1ccc(SCC(=O)OCC(=O)N(C)CC(=O)Nc2ccccc2Cl)cc1	3.6	-9.0	-13.5	7.8	5.1
COc1cc(-c2noc(C)c2C(=O)NCCCN2CCOCC2)cc(OC)c1OC	18.4	-10.3	-7.1	-8.5	1.2
O=C(c1cccs1)N1CCC(c2nc3c(nnn3Cc3c(Cl)cccc3Cl)c(=O)[nH]2)CC1	4.5	0.8	-7.8	-1.6	0.6
Cc1cccc(NC(=O)/C(C#N)=C/c2ccc(Cl)cc2)n1	7.3	-3.4	5.1	-2.8	-2.6
CCCCn1nnnc1C(c1cc2ccccc2o1)N(CCN(C)C)Cc1ccccc1 (stereo unspecified)	-26.9	.	.	.	-23.3
CCCCC[n+]1ccn(C2=C([O-])c3ccccc3C(=O)/C2=N\S(=O)(=O)c2ccc(Br)cc2)c1	80.1*	15.8	34.6	6.5	4.7
COc1ccccc1N=Nc1ccc(O)c2ncccc12	86.7*	47.3	65.4*	25.3	21.3
CCC(c1ccccc1)C(CC)c1cc(O)c(O)c(O)c1 (stereo unspecified)	63.5*	.	.	.	0.1
O=C(CCC(=O)c1ccc(F)cc1)OCc1nnc(-c2ccc([N+](=O)[O-])cc2)o1	9.2	3.7	-17.1	-2.0	0.9
O=C(Nc1ccc(Cl)c(Cl)c1)Nc1nccs1	29.3	35.7	64.7*	25.9	-5.0
O=C(c1cnn(-c2ccccc2)c1)c1ccccc1O	6.8	80.8*	85.1*	87.5*	-3.4
CCc1cccc(C)c1NC(=O)CN1CCN(S(=O)(=O)c2ccc(C(C)(C)C)cc2)CC1	4.1	-3.5	3.0	5.7	1.0
Cc1nc(Nc2ccc3c(c2)OCO3)c2oc3ccccc3c2n1	-83.7	6.3	13.7	-0.1	-6.6
Cc1ccc(N=Nc2c(=O)[nH]n3c(C)cc(C)nc23)cc1	48.9*	-9.7	-15.5	-10.0	5.0
